Converted amounts (≈) assume the structure as drawn. “And” between values parts separate entries of the source, which are not always exact repeats. Identical values can stand only once.
Columns and labels:
[1] = tested on: test strains of H. pylori; assay: Broth dilution bioassay MIC/MBC, text summary over test strains; type: cell-based; settings: Helicobacter pylori; for MIC: ATCC51932
[2] = target: H. pylori ATCC 43504 urease (Helicobacter pylori, UniProt P69996); assay: Urease inhibition, salicylate-hypochlorite method; type: biochemical; settings: for slope ± SE: slope of dose-response curve of percentage of urease inhibition
Chain of H. pylori ATCC 43504 urease (P69996 whole entry): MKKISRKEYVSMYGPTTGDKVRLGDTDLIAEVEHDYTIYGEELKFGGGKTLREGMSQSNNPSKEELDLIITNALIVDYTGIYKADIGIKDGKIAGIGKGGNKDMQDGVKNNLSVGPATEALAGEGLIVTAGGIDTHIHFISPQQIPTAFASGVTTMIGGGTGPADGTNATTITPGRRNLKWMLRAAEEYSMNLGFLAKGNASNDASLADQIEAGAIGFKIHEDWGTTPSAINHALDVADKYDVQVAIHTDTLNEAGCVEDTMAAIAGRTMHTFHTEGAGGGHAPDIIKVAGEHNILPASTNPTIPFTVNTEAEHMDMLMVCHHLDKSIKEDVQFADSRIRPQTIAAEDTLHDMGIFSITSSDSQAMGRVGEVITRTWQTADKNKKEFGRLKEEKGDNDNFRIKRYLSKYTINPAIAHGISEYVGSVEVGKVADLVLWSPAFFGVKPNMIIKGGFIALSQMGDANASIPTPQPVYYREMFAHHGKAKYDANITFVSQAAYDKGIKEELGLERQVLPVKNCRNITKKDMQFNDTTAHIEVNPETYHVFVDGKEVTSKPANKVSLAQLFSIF
Chain of H. pylori ATCC 43504 urease (P14916 whole entry partner): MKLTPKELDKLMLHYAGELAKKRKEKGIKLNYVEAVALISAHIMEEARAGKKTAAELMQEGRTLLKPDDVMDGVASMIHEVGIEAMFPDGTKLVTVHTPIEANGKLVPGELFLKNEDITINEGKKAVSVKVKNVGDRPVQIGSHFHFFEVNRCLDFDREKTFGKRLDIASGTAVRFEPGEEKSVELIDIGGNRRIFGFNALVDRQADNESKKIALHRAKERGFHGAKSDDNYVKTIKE
In short: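 Crude H. pylori ATCC 43504 urease, 0.25 μg (0.04 U), in EDTA–sodium phosphate buffer pH 7.3, was preincubated with test compound at 37 °C for 90 min at 50 rpm. Urea solution (10 mM, as added) was then incubated for 30 min. Ammonia was measured by the salicylate–nitroprusside/alkaline hypochlorite method at 625 nm. Thiourea was the reference inhibitor. IC50 is molar. Triplicates, three independent experiments.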

[3] = Sulforhodamine cytotoxicity assay, fibroblast; type: cell-based; settings: human, fibroblast cells derived from human foreskins
In short: (§1)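 Cells were grown in EMEM with 10% FBS, 2 mM L-glutamine, 20 mM HEPES and antibiotics at 37 °C, 5% CO2. Passages were 4–20 for HeLa, MCF7 and Jurkat, and 2–5 for fibroblasts. Seeding per well for 24 h: HeLa 5×10^3, MCF7 and fibroblast 10^4, Jurkat 5×10^4. Test compound (0–200 mg/L, in DMSO) was added for 48 h. Cells were fixed with cold TCA, stained with 0.2% SRB, solubilised in 10 mM Tris and read at 492 nm. Camptothecin was the positive control. Triplicates, three independent experiments.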

[4] = Sulforhodamine cytotoxicity assay, text summary over four cell lines; type: cell-based; settings: human
In short: as §1

H. pylori OX.67 = assay: Broth dilution bioassay MIC/MBC, OX.67; type: cell-based, Helicobacter pylori; settings: Helicobacter pylori; for MIC: OX.67, 48 h, H. pylori OX.67, broth dilution, 48 h; for MBC: OX.67, 72 h
H. pylori ATCC 43504 [5] = assay: Effect on morphology; type: cell-based, Helicobacter pylori
[6] = Sulforhodamine cytotoxicity assay, MCF7; type: cell-based; settings: human, MCF7 cells
In short: as §1

H. pylori OX.63 = assay: Broth dilution bioassay MIC/MBC, OX.63; type: cell-based, Helicobacter pylori; settings: Helicobacter pylori; for MIC: OX.63, 48 h, H. pylori OX.63, broth dilution, 48 h; for MBC: OX.63, 72 h
[7] = tested on: H. pylori ATCC 43504 biofilm formation; assay: Biofilm formation inhibitory assay; type: cell-based, Helicobacter pylori; settings: 48 h
H. pylori OX.83 = assay: Broth dilution bioassay MIC/MBC, OX.83; type: cell-based, Helicobacter pylori; settings: Helicobacter pylori; for MIC: OX.83, 48 h, H. pylori OX.83, broth dilution, 48 h; for MBC: OX.83, 72 h
[8] = Sulforhodamine cytotoxicity assay, HeLa; type: cell-based; settings: human, HeLa cells
In short: as §1

H. pylori ATCC 43504 [9] = assay: Broth dilution bioassay MIC/MBC, ATCC 43504; type: cell-based; settings: Helicobacter pylori; for MIC: ATCC43504, 48 h; for MBC: ATCC43504, 72 h
H. pylori OX.64 = assay: Broth dilution bioassay MIC/MBC, OX.64; type: cell-based, Helicobacter pylori; settings: Helicobacter pylori; for MIC: OX.64, 48 h, H. pylori OX.64, broth dilution, 48 h; for MBC: OX.64, 72 h
H. pylori OX.22 = assay: Broth dilution bioassay MIC/MBC, OX.22; type: cell-based; settings: Helicobacter pylori; for MIC: OX.22, 48 h; for MBC: OX.22, 72 h
[10] = Sulforhodamine cytotoxicity assay, Jurkat; type: cell-based; settings: human, Jurkat cells
In short: as §1

H. pylori ATCC 43504 [11] = assay: Time-killing assay; type: cell-based, Helicobacter pylori
In short: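 H. pylori ATCC 43504 in 10% NBS-supplemented Brucella broth in 96-well plates, by broth microdilution. Inoculum suspension 5×10^6 CFU/mL; DMSO final ≤2.5%. Test compound was used at concentrations from MIC to MBC, alongside an untreated control. Viability was counted by plate colony count at 0, 6, 12, 18, 24, 36 and 48 h.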

H. pylori ATCC 51932 = assay: Broth dilution bioassay MIC/MBC, ATCC 51932; type: cell-based; settings: Helicobacter pylori; for MIC: ATCC51932, 48 h; for MBC: ATCC51932, 72 h

SMILES | MBC [1] | MIC [1] | IC50 [2] | slope ± SE [2] | CC50 at 48 h [3] | CC50 at 48 h [4] | MIC (H. pylori OX.67) | MBC (H. pylori OX.67) | conversion to the coccoid form (H. pylori ATCC 43504 [5]; 500 mg/L) | conversion to the coccoid form (H. pylori ATCC 43504 [5]; 1000 mg/L) | CC50 at 48 h [6] | MIC (H. pylori OX.63) | MBC (H. pylori OX.63) | MIC (H. pylori OX.83) | MBC (H. pylori OX.83) | CC50 at 48 h [8] | MIC (H. pylori ATCC 43504 [9]) | MBC (H. pylori ATCC 43504 [9]) | MIC (H. pylori OX.64) | MBC (H. pylori OX.64) | also measured
O=c1cc(-c2ccc(O)c(O)c2)oc2cc(O)cc(O)c12 [LUT, luteolin] | 1250 mg/L (≈ 4370 µM) | 125 mg/L (≈ 437 µM) | 402 µM | 2.16 ± 0.080 | 49.8 mg/L (≈ 174 µM) | 5.12 to 49.8 mg/L (≈ 17.9 to 174 µM) | 125 mg/L (≈ 437 µM) | 1250 mg/L (≈ 4370 µM) | 14.7% | 87.5% | 8.64 mg/L (≈ 30.2 µM) | 125 mg/L (≈ 437 µM) | 1250 mg/L (≈ 4370 µM) | 125 mg/L (≈ 437 µM) | 1250 mg/L (≈ 4370 µM) | 8.36 mg/L (≈ 29.2 µM) | 125 mg/L (≈ 437 µM) | 1250 mg/L (≈ 4370 µM) | 125 mg/L (≈ 437 µM) | 1250 mg/L (≈ 4370 µM) | antibiofilm activity ([7]; at test concentrations (sub-MICs)): did not show antibiofilm activity; MIC (H. pylori OX.22): 125 mg/L (≈ 437 µM); MBC (H. pylori OX.22): 1250 mg/L (≈ 4370 µM); CC50 at 48 h [10]: 5.12 mg/L (≈ 17.9 µM); reduction of viability (H. pylori ATCC 43504 [11]; four times the MIC, 12 h): ~3 log10; MIC (H. pylori ATCC 51932): 125 mg/L (≈ 437 µM); MBC (H. pylori ATCC 51932): 1250 mg/L (≈ 4370 µM)
O=c1c(O)c(-c2cc(O)c(O)c(O)c2)oc2cc(O)cc(O)c12 [MCT, myricetin] | 1250 mg/L (≈ 3930 µM) | 150 mg/L (≈ 471 µM) | 63 µM | 2.26 and 2.26 ± 0.070 | 76.1 mg/L (≈ 239 µM) | 7.61 to 76.1 mg/L (≈ 23.9 to 239 µM) | 150 mg/L (≈ 471 µM) | 1250 mg/L (≈ 3930 µM) | 15% | 79% | 31.7 mg/L (≈ 99.6 µM) | 150 mg/L (≈ 471 µM) | 1250 mg/L (≈ 3930 µM) | 150 mg/L (≈ 471 µM) | 1250 mg/L (≈ 3930 µM) | 36.8 mg/L (≈ 116 µM) | 150 mg/L (≈ 471 µM) | 1250 mg/L (≈ 3930 µM) | 150 mg/L (≈ 471 µM) | 1250 mg/L (≈ 3930 µM) | concentration of complete inhibition of urease ([2]; Figure 5): 0.402 mM; reduction of biofilm formation ([7]; 1/2 × MIC (NRG 50 mg/L, MCT 75 mg/L)): 39.5%; MIC (H. pylori OX.22): 150 mg/L (≈ 471 µM); MBC (H. pylori OX.22): 1250 mg/L (≈ 3930 µM); CC50 at 48 h [10]: 7.61 mg/L (≈ 23.9 µM); reduction of viability (H. pylori ATCC 43504 [11]; at the MIC, 24 h): ~2.7 log10; reduction of viability (H. pylori ATCC 43504 [11]; eight times the MIC, 36 h): ~4.2 log10; MIC (H. pylori ATCC 51932): 150 mg/L (≈ 471 µM); MBC (H. pylori ATCC 51932): 1250 mg/L (≈ 3930 µM)

— article PMC7439261 (ACS Omega, 2020)
